Laboratory results reported in ChEMBL document CHEMBL4308914, “Discovery of potent, low-absorbable sodium-dependent glucose cotransporter 1 (SGLT1) inhibitor SGL5213 for type 2 diabetes treatment” (Bioorg Med Chem, 2019).

Assays:
[1] = Drug uptake in Sprague-Dawley rat kidney at 0.3 mg/kg, iv administered as single dose after 72 hrs by LCMS analysis; assay type: ADME, organism-based; details: read-out: Drug uptake
In short: (§1)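 Fasted male SD rats given single i.v. dose in saline; animals euthanized at 2, 24 and 72 h, kidneys homogenized in purified water and unchanged drug measured by LC-MS/MS (ng/g tissue). Mean ± SD of three animals; 72 h level also expressed relative to 2 h value.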

[2] = Drug uptake in Sprague-Dawley rat kidney at 0.3 mg/kg, iv administered as single dose after 2 hrs by LCMS analysis; assay type: ADME, organism-based; details: read-out: Drug uptake; in short: as §1
[3] = Drug uptake in Sprague-Dawley rat kidney assessed as unchanged drug level at 0.3 mg/kg, iv administered as single dose after 72 hrs by LCMS analysis relative to control; assay type: ADME, organism-based; details: in vivo; in short: as §1
[4] = Drug uptake in Sprague-Dawley rat kidney at 0.3 mg/kg, iv administered as single dose after 24 hrs by LCMS analysis; assay type: ADME, organism-based; details: read-out: Drug uptake; in short: as §1
[5] = Drug excretion in bile duct cannulated Sprague-Dawley rat bile at 2 mg/kg, iv administered as single dose after 24 hrs by LCMS analysis; assay type: ADME, organism-based; details: read-out: Drug excretion
In short: (§2)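 Bile duct-cannulated SD rats given single i.v. dose in saline; urine and bile collected over 24 h. Unchanged drug quantified by LC-MS/MS and expressed as cumulative % of dose; mean ± SD of three animals.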

[6] = Drug excretion in bile duct cannulated Sprague-Dawley rat urine at 2 mg/kg, iv administered as single dose after 24 hrs by LCMS analysis; assay type: ADME, organism-based; details: read-out: Drug excretion; in short: as §2
[7] = target: T1, Sodium/glucose cotransporter 1 (Homo sapiens, UniProt P13866); assay: Inhibition of human SGLT1 expressed in CHOK1 cells assessed as reduction in sodium-dependent glucose uptake after 30 mins in presence of [14C]-methyl-alpha -D-glucopyranoside by microbeta counting method; assay type: cell-based
T1 sequence (P13866 whole entry): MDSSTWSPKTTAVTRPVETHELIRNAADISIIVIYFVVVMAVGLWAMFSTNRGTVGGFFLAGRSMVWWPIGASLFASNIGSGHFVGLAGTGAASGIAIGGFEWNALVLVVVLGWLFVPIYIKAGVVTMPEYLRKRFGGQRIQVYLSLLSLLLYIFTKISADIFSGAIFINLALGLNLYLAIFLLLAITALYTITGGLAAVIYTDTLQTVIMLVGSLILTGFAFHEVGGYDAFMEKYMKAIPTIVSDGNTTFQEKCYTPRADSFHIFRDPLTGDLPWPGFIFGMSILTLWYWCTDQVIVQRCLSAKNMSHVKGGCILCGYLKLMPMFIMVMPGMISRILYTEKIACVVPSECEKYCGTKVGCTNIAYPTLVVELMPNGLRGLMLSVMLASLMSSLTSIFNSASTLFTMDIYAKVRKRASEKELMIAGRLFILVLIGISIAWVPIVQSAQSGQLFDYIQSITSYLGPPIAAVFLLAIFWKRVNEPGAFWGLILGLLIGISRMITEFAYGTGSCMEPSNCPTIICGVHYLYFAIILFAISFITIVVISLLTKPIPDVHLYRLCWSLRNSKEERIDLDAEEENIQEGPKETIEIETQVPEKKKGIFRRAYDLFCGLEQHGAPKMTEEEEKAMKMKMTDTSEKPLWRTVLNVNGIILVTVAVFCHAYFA
In short: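 CHO-K1 cells stably expressing human SGLT1, preincubated 20 min in Na-free choline buffer (pH 7.4). Uptake buffer (140 mM NaCl, HEPES/Tris pH 7.4) with 0.1 mM methyl-α-D-glucopyranoside plus [14C] tracer and test compound, 30 min at 37 °C. Cells washed, lysed in NaOH, radioactivity counted. Choline-for-Na buffer as background. Six concentrations; IC50 vs untreated control; mean of at least two experiments.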

[8] = target: T2, Sodium/glucose cotransporter 2 (Homo sapiens, UniProt P31639); assay: Inhibition of human SGLT2 expressed in CHOK1 cells assessed as reduction in sodium-dependent glucose uptake after 1 hr in presence of [14C]-methyl-alpha -D-glucopyranoside by microbeta counting method; assay type: cell-based
T2 sequence (P31639 whole entry): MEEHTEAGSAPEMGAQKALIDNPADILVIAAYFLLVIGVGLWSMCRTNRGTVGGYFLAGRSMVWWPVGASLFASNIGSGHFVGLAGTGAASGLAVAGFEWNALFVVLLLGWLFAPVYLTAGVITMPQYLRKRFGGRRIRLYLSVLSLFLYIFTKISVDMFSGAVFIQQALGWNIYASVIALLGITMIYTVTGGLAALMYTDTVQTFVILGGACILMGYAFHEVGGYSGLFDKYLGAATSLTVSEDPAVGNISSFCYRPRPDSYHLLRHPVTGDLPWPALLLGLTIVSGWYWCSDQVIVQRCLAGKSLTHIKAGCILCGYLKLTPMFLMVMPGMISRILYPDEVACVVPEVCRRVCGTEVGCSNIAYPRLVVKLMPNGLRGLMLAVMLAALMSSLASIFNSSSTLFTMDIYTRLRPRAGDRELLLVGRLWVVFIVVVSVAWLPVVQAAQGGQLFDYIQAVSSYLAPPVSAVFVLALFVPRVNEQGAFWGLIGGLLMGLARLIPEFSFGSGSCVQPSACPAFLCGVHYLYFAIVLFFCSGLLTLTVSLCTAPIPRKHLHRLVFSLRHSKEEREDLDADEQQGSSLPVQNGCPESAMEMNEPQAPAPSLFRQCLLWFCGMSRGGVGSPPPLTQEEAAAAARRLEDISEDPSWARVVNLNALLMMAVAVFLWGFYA
In short: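 Human SGLT2 stably expressed in CHO-K1 cells; 20 min Na-free choline pretreatment, then Na+ uptake buffer pH 7.4 with 1 mM methyl-α-D-glucopyranoside containing [14C] label plus compound, 1 h at 37 °C. Washed, NaOH lysis, scintillation counting; Na-free buffer for background. IC50 from six concentrations relative to uninhibited uptake; mean of at least two experiments.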

[9] = Permeability of the compound at pH 7.4 by PAMPA assay; assay type: ADME; details: read-out: permeability
In short: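 PAMPA at pH 7.4: filter coated with GIT-0 lipid; donor compartment holds compound in universal buffer at 25 μM or 5 μM; permeability reported as ×10⁻⁶ cm/s.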

| IC50 [7] [µM] | IC50 [8] [µM] | Compound | other results |
| --- | --- | --- | --- |
| 0.055 | 0.069 | Cc1cc(/C=C/C(C)(C)C(=O)NC(C)(C)CO)ccc1Cc1cc([C@@H]2O[C@H](CO)[C@@H](O)[C@H](O)[C@H]2O)c(O)cc1C(C)C | Papp [9]: 5 nm/s |
| 0.034 | 0.017 | Cc1cc(C)c([C@@H]2O[C@H](CO)[C@@H](O)[C@H](O)[C@H]2O)cc1Cc1ccc(/C=C/C(C)(C)C(=O)NC(C)(C)CO)cc1F |  |
| 12.5 | 2.13 | Cc1cc(C)c([C@@H]2O[C@H](CO)[C@@H](O)[C@H](O)[C@H]2O)cc1Cc1ccc(/C=C/C(C)(C)C(=O)NC(C)(C)CO)cc1C(C)C |  |
| 0.023 | 0.019 | CC(C)c1cc(O)c([C@@H]2O[C@H](CO)[C@@H](O)[C@H](O)[C@H]2O)cc1Cc1ccc(/C=C/C(C)(C)C(=O)NC(C)(C)CO)cc1 |  |

Continued, compound first:

| Compound | IC50 [7] [µM] | IC50 [8] [µM] | other results |
| --- | --- | --- | --- |
| Cc1cc(O)c([C@@H]2O[C@H](CO)[C@@H](O)[C@H](O)[C@H]2O)cc1Cc1ccc(CCNC(=O)NC(CO)(CO)CO)cc1 |  |  | concentration at 72 h [1]: 803 ng/g; concentration at 2 h [2]: 1900 ng/g; Drug uptake [3]: 42%; concentration at 24 h [4]: 1110 ng/g; dose excreted at 24 h [5]: 30.2%; dose excreted at 24 h [6]: 36.2% |
| COc1cc(C(C)C)c(Cc2ccc(/C=C/C(C)(C)C(=O)NC(C)(C)C(=O)N3CCN(C)CC3)cc2C)cc1[C@@H]1O[C@H](CO)[C@@H](O)[C@H](O)[C@H]1O | 0.055 | 0.281 |  |
| COc1cc(/C=C/C(C)(C)C(=O)NC(C)(C)CO)ccc1Cc1cc([C@@H]2O[C@H](CO)[C@@H](O)[C@H](O)[C@H]2O)c(C)cc1C | 1.17 | 0.798 |  |
| Cc1cc(C)c([C@@H]2O[C@H](CO)[C@@H](O)[C@H](O)[C@H]2O)cc1Cc1ccc(/C=C/C(C)(C)C(=O)NC(C)(C)CO)cc1 | 0.022 | 0.01 |  |
